According to ChEMBL document CHEMBL1138779, “Antitumor agents. 234. Design, synthesis, and biological evaluation of novel 4beta-[(4' '-benzamido)-amino]-4'-o-demethyl-epipodophyllotoxin derivatives” (2004):
≈ marks a conversion by molar mass, not a printed value. Where “and” joins values, the source holds several entries; their conditions need not be identical. Identical values can stand only once. Calls of active or inactive are those of the source. No cut-off for these calls is given here.

Legend:
KB [1] = assay: Ratio of ED50 for KB-7d cells to that of KB cells; assay type: functional, Homo sapiens
In short: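 Relative resistance (fold) taken as ED50 against KB-7d divided by ED50 against KB. Both values come from 3-day drug exposure, with ED50 interpolated from dose–response data as the concentration reducing cell number by 50%.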

PC-3 = assay: Dose required for reduction in human prostate PC-3 cancer cells after 3 days incubation; assay type: functional; details: PC-3, 72 h, read-out: ED50 (the source's name)
In short: (§1)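 Cells grown at 37 °C, humidified 5% CO2, in RPMI-1640 with 25 mM HEPES, […], 10% (v/v) FBS and 100 µg/mL kanamycin. Drug exposure for 3 days. ED50 (concentration giving 50% reduction in cell number) interpolated from dose–response data. Triplicate tests, variation no more than 5%; independent ED50 determinations varied no more than 30%.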

1A9/ptx-10 = assay: Dose required for reduction in paclitaxel resistant human ovarian 1A9-PTX10 cancer cells after 3 days incubation; assay type: functional; details: 1A9/ptx-10, 72 h, read-out: ED50 (the source's name); in short: as §1
U-87 MG = assay: Dose required for reduction in human glioblastoma U-87-MG cancer cells after 3 days incubation; assay type: functional, U-87MG ATCC; details: 72 h, read-out: ED50 (the source's name); in short: as §1
KB [2] = assay: Dose required for reduction in human nasopharyngeal KB-7d cancer cells after 3 days incubation; assay type: functional; details: 72 h, read-out: ED50 (the source's name); in short: as §1
KB [3] = assay: Dose required to cause reduction in human nasopharyngeal KB cancer cells after 3 days incubation; assay type: functional; details: 72 h, read-out: ED50 (the source's name); in short: as §1
KB [4] = assay: Dose required for reduction in camptothecin resistant human nasopharyngeal KB cancer cells after 3 days incubation; assay type: functional; details: 72 h, read-out: ED50 (the source's name); in short: as §1
KB [5] = assay: Dose required for reduction in etoposide resistant human nasopharyngeal KB-7d cancer cells after 3 days incubation; assay type: functional; details: 72 h, read-out: ED50 (the source's name); in short: as §1
KB [6] = assay: Dose required for reduction in vincristine resistant human nasopharyngeal KB-VIN cancer cells after 3 days incubation; assay type: functional; details: 72 h, read-out: ED50 (the source's name); in short: as §1
A549 = assay: Dose required for reduction in human lung A549 cancer cells after 3 days incubation; assay type: functional; details: A549, 72 h, read-out: ED50 (the source's name); in short: as §1
MCF7 = assay: Dose required for reduction in human breast MCF-7 cancer cells after 3 day incubation; assay type: functional; details: MCF7, 72 h, read-out: ED50 (the source's name); in short: as §1
CAKI-1 [7] = assay: Dose required for reduction in human renal CAKI-1 cancer cells after 3 days incubation; assay type: functional; details: CAKI-1, 72 h, read-out: ED50 (the source's name); in short: as §1
HCT-8 = assay: Dose required for reduction in human ileocecal HCT-8 cancer cells after 3 day incubation; assay type: functional; details: HCT-8, 72 h, read-out: ED50 (the source's name); in short: as §1
1A9 = assay: Dose required to cause reduction in human ovarian 1A9 cancer cells after 3 days incubation; assay type: functional; details: 1A9, 72 h, read-out: ED50 (the source's name); in short: as §1
[8] = biological target: T1, DNA topoisomerase II (Homo sapiens) (UniProt P11388+Q02880); assay: Percentage of protein-linked DNA breaks in KB cells by [3H]thymidine incorporation; assay type: functional, cell-based; design: concentration or dose not given beside the values
In short: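 KB cells labelled overnight with 0.5 µCi/mL [methyl-3H]thymidine ([…]), chased 2 h, then treated in duplicate with compound at 10 µg/mL for 1 h. Protein-associated DNA breaks measured as potassium–SDS precipitable radioactivity. Values expressed relative to VP-16 control set at 100%.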

[9] = biological target: T1, DNA topoisomerase II (Homo sapiens); assay: Percentage of protein-linked DNA breaks in KB cells by [3H]thymidine incorporation at 5 ug/mL; assay type: functional, cell-based
In short: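 [3H]thymidine-prelabelled KB cells (0.5 µCi/mL, overnight, 2 h chase) treated in duplicate with compound at 5 µg/mL for 1 h. Protein-linked DNA breaks read as potassium–SDS precipitable radioactivity, given as percent of the VP-16 control set at 100%.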

CAKI-1 [10] = assay: Dose required for reduction in human renal CAKI-1 cancer cells after 3 days incubation; NA = not applicable; assay type: functional, cell-based; in short: as §1
KB [11] = assay: Dose required to cause reduction in human nasopharyngeal KB-7d cancer cells after 3 days incubation; assay type: functional; details: 72 h, read-out: ED50 (the source's name); in short: as §1

Structure (SMILES) | Relative resistance (KB [1]) | EC50 (PC-3) [µM] | EC50 (1A9/ptx-10) [µM] | EC50 (U-87 MG) [µM] | EC50 (KB [2]) [µg/mL] | EC50 (KB [3]) | EC50 (KB [4]) [µM] | EC50 (KB [5]) [µM] | EC50 (KB [6]) [µM] | EC50 (A549) [µM] | EC50 (MCF7) [µM] | EC50 (CAKI-1 [7]) [µM] | EC50 (HCT-8) [µM] | EC50 (1A9) [µM] | Activity [8] [%] | Activity [9] [%] | ED50 (CAKI-1 [10]) | EC50 (KB [11]) [µg/mL]
COC(=O)[C@H](CCSC)NC(=O)c1ccc(N[C@@H]2c3cc4c(cc3[C@@H](c3cc(OC)c(O)c(OC)c3)[C@H]3C(=O)OC[C@@H]32)OCO4)cc1 | 3 | 82.7 | 2.1 | 45.2 | 2.4 (≈ 3.61 µM) | 0.8 µg/mL and 1.9 µM | 3.3 | 5.6 | 65.3 | 2 | 9.3 | > 100 | 11.4 | 0.12 | 295 |  |  | 
COC(=O)[C@@H](Cc1c[nH]c2ccccc12)NC(=O)c1ccc(N[C@@H]2c3cc4c(cc3[C@@H](c3cc(OC)c(O)c(OC)c3)[C@H]3C(=O)OC[C@@H]32)OCO4)cc1 | 6.2 | > 100 | 0.35 | 94.3 | 0.4 (≈ 0.556 µM) | 0.06 µg/mL and 440 nM | 0.28 | 3.5 | 54.9 | 0.63 | 3.6 | > 100 | 3.4 | 0.02 | 121 |  |  | 
COc1cc([C@@H]2c3cc4c(cc3[C@@H](Nc3ccc([N+](=O)[O-])cc3)[C@H]3COC(=O)[C@H]23)OCO4)cc(OC)c1O | 10 |  |  |  | 2 (≈ 3.84 µM) | 0.2 µg/mL |  |  |  |  |  |  |  |  | 244 | 218 |  | 
COC(=O)[C@H](Cc1ccc(O)c(O)c1)NC(=O)c1ccc(N[C@@H]2c3cc4c(cc3[C@@H](c3cc(OC)c(O)c(OC)c3)[C@H]3C(=O)OC[C@@H]32)OCO4)cc1 | 5.5 |  |  |  | 5.5 (≈ 7.72 µM) | 1 µg/mL |  |  |  |  |  |  |  |  | 33 |  |  | 
COC(=O)[C@H](Cc1ccc(O)cc1)NC(=O)c1ccc(N[C@@H]2c3cc4c(cc3[C@@H](c3cc(OC)c(O)c(OC)c3)[C@H]3C(=O)OC[C@@H]32)OCO4)cc1 | 2.6 |  |  |  | 5 (≈ 7.18 µM) | 1.9 µg/mL |  |  |  |  |  |  |  |  | 76 |  |  | 
COc1cc([C@@H]2c3cc4c(cc3[C@@H](Nc3ccc(C(=O)NCCc5ccc(O)cc5)cc3)[C@H]3COC(=O)[C@H]23)OCO4)cc(OC)c1O | 32 |  |  |  | 0.8 (≈ 1.25 µM) | 0.02 µg/mL |  |  |  |  |  |  |  |  | 368 | 275 |  | 
COc1cc([C@@H]2c3cc4c(cc3[C@@H](Nc3ccc(C(=O)N[C@@H](C)C(=O)OCc5ccccc5)cc3)[C@H]3COC(=O)[C@H]23)OCO4)cc(OC)c1O | 0.5 | 3.8 | 0.2 | 8 | 0.25 (≈ 0.367 µM) | 0.5 µg/mL and 900 nM | 1.7 | 1.4 | 10.4 | 0.7 | 1.6 | > 100 | 2.4 | 0.05 | 210 |  |  | 
COc1cc([C@@H]2c3cc4c(cc3[C@@H](Nc3ccc(NC(=O)[C@@H](Cc5ccc(O)cc5)NC(=O)OCc5ccccc5)cc3)[C@H]3COC(=O)[C@H]23)OCO4)cc(OC)c1O |  | > 100 | 0.92 | > 100 |  | 0.49 µM |  |  | > 100 | 0.77 | 1.9 |  | > 100 | 0.0086 |  |  | inactive | 
COc1cc([C@@H]2c3cc4c(cc3[C@@H](Nc3ccc(C(=O)N[C@@H](Cc5c[nH]c6ccccc56)C(=O)O)cc3)[C@H]3COC(=O)[C@H]23)OCO4)cc(OC)c1O | 2 |  |  |  | 8 (≈ 11.3 µM) | 4 µg/mL |  |  |  |  |  |  |  |  | 7 |  |  | 
COc1cc([C@@H]2c3cc4c(cc3[C@@H](Nc3ccc(C(=O)N[C@H](C)C(=O)OCc5ccccc5)cc3)[C@H]3COC(=O)[C@H]23)OCO4)cc(OC)c1O | 2.5 | > 100 | 1.2 | 39.9 | 0.25 (≈ 0.367 µM) | 0.1 µg/mL and 1 µM | 1.9 | 0.67 | 3.7 | 0.47 | 2.7 | > 100 | 2.2 | 0.057 | 133 |  |  | 
COc1cc([C@@H]2c3cc4c(cc3[C@@H](NC(=O)[C@@H](N)Cc3ccc(O)cc3)[C@H]3COC(=O)[C@H]23)OCO4)cc(OC)c1O |  | > 100 | > 5 | > 100 |  | 18.8 µM | 44.8 | 30.2 | > 100 | 54.3 | 41.7 |  | > 100 | 3.3 |  |  | inactive | 
COc1cc([C@@H]2c3cc4c(cc3[C@@H](NC(=O)[C@H](Cc3ccc(O)cc3)NC(=O)OCc3ccccc3)[C@H]3COC(=O)[C@H]23)OCO4)cc(OC)c1O |  | 94.8 | 5 | 100 |  | 3.9 µM | 9 | 11.9 | > 100 | 15.9 | 17.4 | > 100 | 77.7 | 0.94 |  |  |  | 
COC(=O)[C@H](Cc1c[nH]cn1)NC(=O)c1ccc(N[C@@H]2c3cc4c(cc3[C@@H](c3cc(OC)c(O)c(OC)c3)[C@H]3C(=O)OC[C@@H]32)OCO4)cc1 | 9.6 | > 100 | 4 | > 100 | 2.2 (≈ 3.28 µM) | 0.23 µg/mL and 7.6 µM | 17.6 | 14.7 | 11.1 | 16.1 | 29.8 | > 100 | 66 | 0.69 | 122 |  |  | 
COC(=O)[C@H](Cc1ccccc1)NC(=O)c1ccc(N[C@@H]2c3cc4c(cc3[C@@H](c3cc(OC)c(O)c(OC)c3)[C@H]3C(=O)OC[C@@H]32)OCO4)cc1 | 1.8 | > 100 | 1.7 | 87.1 | 1 (≈ 1.47 µM) | 0.55 µg/mL and 1.4 µM | 3.7 | 1.7 | 4.2 | 1.2 | 9.6 | > 100 | 3.8 | 0.36 | 226 |  |  | 
COc1cc([C@@H]2c3cc4c(cc3[C@@H](O[C@@H]3O[C@@H]5CO[C@@H](C)O[C@H]5[C@H](O)[C@H]3O)[C@H]3COC(=O)[C@H]23)OCO4)cc(OC)c1O [ETOPOSIDE] | >20 | > 100 | > 5 | 73.6 |  | 0.5 µg/mL and 300 nM | 7 | 17.2 | > 100 | 10.6 | 62.2 | > 100 | 62.9 | 0.15 | 100 | 100 |  | > 10
COc1cc([C@@H]2c3cc4c(cc3[C@@H](Nc3ccc(C(=O)NCCc5ccccc5)cc3)[C@H]3COC(=O)[C@H]23)OCO4)cc(OC)c1O | 14 |  |  |  | 0.5 (≈ 0.803 µM) | 0.03 µg/mL |  |  |  |  |  |  |  |  |  | 227 |  | 
COc1cc([C@@H]2c3cc4c(cc3[C@@H](Nc3ccc(C(=O)NCC(=O)OCc5ccccc5)cc3)[C@H]3COC(=O)[C@H]23)OCO4)cc(OC)c1O | 0.6 | > 100 | 0.78 | 16.9 | 0.3 (≈ 0.45 µM) | 0.5 µg/mL and 860 nM | 1.3 | 2.6 | 38.9 | 0.61 | 2.3 | > 100 | 3.5 | 0.12 | 178 |  |  | 
COC(=O)[C@H](Cc1c[nH]c2ccccc12)NC(=O)c1ccc(N[C@@H]2c3cc4c(cc3[C@@H](c3cc(OC)c(O)c(OC)c3)[C@H]3C(=O)OC[C@@H]32)OCO4)cc1 | 5 |  |  |  | 2.5 (≈ 3.47 µM) | 0.5 µg/mL |  |  |  |  |  |  |  |  | 58 |  |  | 
